Test results reported in PubChem BioAssay AID651999 (Sanford-Burnham Center for Chemical Genomics, 2013).
“And” between values parts separate entries of the source, which are not always exact repeats. Identical values can stand only once. The campaign covered roughly 360,000 compounds. About 1,400 (0.39%) were called active.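 How the source made its calls: active means pattern-corrected inhibition above about 35%, with an unprinted fluorescence ratio check between 0.5 and 1.5 (limit read from the data, passing the limit was not always enough); inactive means the rest.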 Many of the other results were omitted from the sample, so actives are more common in it than they were.

Molecular target: COP9 signalosome complex subunit 5 (Homo sapiens) (UniProt Q92905)
Assay: CSN5 deneddylase inhibitors on cullin-RING ligase – biochemical, fluorescence polarization, uHTS, primary screen (AID 651999);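 further: 0% = enzyme with substrate and 100% = substrate without enzyme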
Details: Purified CSN, SCF-Nedd8-OG deneddylation, at 12.5 µM, stronger effect = higher value
Method in brief: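 Assay system: purified human Csn5 enzyme expressed in HEK293T cells; Input: 0.24 nM Csn5 enzyme, final concentration; Reagent: 10 nM SCFSkp2-Nedd8OG; Compound dosing: 12.5 µM single point; Times: reaction 90 min, room temperature; Technique: fluorescence polarization readout.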

COP9 signalosome complex subunit 5 (Homo sapiens), sequence (Q92905 whole entry, looked up, one chain of several): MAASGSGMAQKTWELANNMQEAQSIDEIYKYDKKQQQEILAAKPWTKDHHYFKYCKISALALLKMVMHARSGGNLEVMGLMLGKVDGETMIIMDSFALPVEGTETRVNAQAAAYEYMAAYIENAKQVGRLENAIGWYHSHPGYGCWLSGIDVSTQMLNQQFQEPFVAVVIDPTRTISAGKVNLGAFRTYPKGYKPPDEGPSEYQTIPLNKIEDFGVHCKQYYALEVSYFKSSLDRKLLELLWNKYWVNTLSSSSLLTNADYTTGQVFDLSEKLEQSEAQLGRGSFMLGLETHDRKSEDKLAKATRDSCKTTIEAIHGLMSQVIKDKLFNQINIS

Row | Structure (SMILES) | inhibition
1 | COc1cccc2c1C(=O)c1c(O)c3c(c(O)c1C2=O)CC(O)(C(C)=NNC(=O)c1ccc(Cl)c(Cl)c1)CC3OC1CC(N)C(O)C(C)O1 (stereo not given) | -72.5% (inactive)
2 | CC1CCCN(C(=O)Cn2c(=O)oc3cc(S(=O)(=O)N4CCCCC4C)ccc32)C1 (stereo not given) | -0.78% (inactive)
3 | COc1cc(/C=C(\C#N)c2nc3c(s2)CC(C)CC3)ccc1O (stereo not given) | 82% (active)
4 | COc1ccc(CN2CN(C3CCCC3)CSC2=S)cc1 | -9.41% (inactive)
5 | Cc1nonc1OCCn1nnnc1N | -0.98% (inactive)
6 | COc1ccc2c(c1)OC(O)(C(F)(F)C(F)F)CC2=O (stereo not given) | 2.02% (inactive)
7 | Cn1c(=O)[nH]c2c(c(C(=O)O)nn2C)c1=O | -1.75% (inactive)
8 | Cc1sc2ncnc(SCC(=O)Nc3ccc(CN4CCCC4)cc3)c2c1C | 108% (active)
9 | O=C(CCN1C(=O)COc2ccccc21)NCCCN1CCN(c2ccc(F)cc2)CC1 | -4.53% (inactive)
10 | Cc1nn(C)c(Cl)c1CN1CCC(Oc2ccc(C(=O)N3CCCC3)cc2)CC1 | -0.97% (inactive)
11 | COCc1cc(C)nc(Nc2cc(C)ccc2C)c1C#N | 2.37% (inactive)
12 | COC(=O)[C@@]12C[C@@H](CC(=O)NCc3cccc(C(F)(F)F)c3)C(=O)N(Cc3ccco3)C1=CCC(C)(C)C2 | 1.26% (inactive)
13 | Cc1cc(Br)cn2c(Cc3cccc(F)c3)c(-c3cccc(Br)c3)nc12 | 1.9% (inactive)
14 | CCOc1ccc(-n2c(SCC(=O)Nc3ccc(OC)cc3)nc3sc4c(c3c2=O)CCN(C)C4)cc1 | 102% (active)
15 | CCc1nn(CCCN2CCN(c3cccc(Cl)c3)CC2)c(=O)n1CCOc1ccccc1 | -4.47% (inactive) and -2.79% (inactive)
16 | COc1ccc(NS(=O)(=O)c2ccc(C)c(C(=O)N(C)Cc3ccc(OC)cc3OC)c2)cc1 | 157% (active)
17 | Cc1ccc(OCC(=O)Oc2ccccc2[N+](=O)[O-])cc1 | 1.14% (inactive)
18 | CCCC/C=C/c1cccc2nncn12 | -1.69% (inactive)
19 | CC(=O)c1nnn(-c2ccc(Cl)cc2C#N)c1C | 0.92% (inactive)
20 | O=C(Oc1c(-c2ccco2)oc2ccccc2c1=O)c1cccnc1 | -1.72% (inactive)
21 | Cc1cc(N(C)C)cc(C)[n+]1[O-] | -2.98% (inactive)
22 | CC(=O)NCCn1c(SCC(=O)Nc2ccc(C)cc2)nc2ccccc2c1=O | -2.03% (inactive)
23 | Cc1ccc(NC(=O)CN(C)S(=O)(=O)c2cnc[nH]2)cc1C | -2.5% (inactive)
24 | COc1ccc2[nH]c3c(C)c4cc[n+](C)cc4c(C)c3c2c1 | 102% (active)
25 | C/C(CC(=O)N1CCN(C=O)CC1)=N\NC(=O)c1ccc(Br)cc1 | -6.38% (inactive)
26 | O=C(Nc1ccc(Br)cc1)c1cc(S(=O)(=O)Nc2ccccn2)ccc1Cl | -4.77% (inactive)
27 | COc1ccc(NC(=O)CSc2nnc(Cc3ccccc3)c(=O)n2N)cc1 | 2.76% (inactive)
28 | CS(=O)(=O)c1ccc(-c2nnn(CC(=O)Nc3ccc4c(c3)OCCO4)n2)cc1 | 0.36% (inactive)

Row | Structure (SMILES) | inhibition
29 | CCN(CC(=O)NCC(=O)Nc1cccc(C)c1C)Cc1ccccc1 | 1.96% (inactive)
30 | CN1/C(=c2/s/c(=C3/C(=O)N(c4ccccc4)NC3=Nc3ccccc3)n(C)c2=O)C(C)(C)c2ccccc21 | 41.7% (active)
31 | CC1CC(C)CN(S(=O)(=O)c2cccc3nonc23)C1 (stereo not given) | 0.47% (inactive)
32 | Cc1cccc(OCC(=O)NCCNC(=O)c2cccnc2)c1 | 0.16% (inactive)
33 | C#CCOCCOCCOCCNc1nc(N2CCOCC2)nc(N2CCN(C(=O)[C@H](Cc3ccc(O)cc3)n3cc(CCO)nn3)CC2)n1 | -2.16% (inactive)
34 | COc1ccc(C(C(=O)NC2CCCC2)N(CCCO)C(=O)Cn2nnc(-c3ccc(C)o3)n2)cc1 (stereo not given) | -1.83% (inactive)
35 | Cc1cccc(C)c1NC(=O)C1CCCN1C(=O)OC(C)(C)C (stereo not given) | 1.38% (inactive)
36 | CCC(C)[C@@H](C(=O)N1CCNCC1)n1cc(CCCCN)nn1 (stereo not given in full) | -2.15% (inactive)
37 | CCOc1cc(CNn2c(C)nnc2SCC(=O)NC(C)(C)C)ccc1OCC(=O)NC(C)(C)C | 2.06% (inactive)
38 | CCOc1c(Br)cc(/C=C2\C(=O)N(CCC#N)N=C2C)cc1OC | 2.79% (inactive)
39 | CCOC(=O)CN(C)S(=O)(=O)c1ccc(-c2cc(C(=O)OC)sc2C(F)(F)F)cc1 | 1.34% (inactive)
40 | C#CCOCCOCCOCCNc1nc(N2CCN(C(=O)CCCCCCCCCCNC(=O)Cn3cc(CCCCCN)nn3)CC2)nc(N2CCN(C(=O)CCCCCCCCCCNC(=O)[C@H](CO)n3cc(CCCSC)nn3)CC2)n1 | 89% (active)
41 | CCc1c(O)nc(SCC(=O)Nc2ccccc2)n(C(C)CC)c1=O (stereo not given) | 2.98% (inactive)
42 | O=C(O[C@H]1[C@H](Cc2ccccc2)NS(=O)(=O)[C@H]2C[C@@H]3C=C[C@]12O3)c1ccc([N+](=O)[O-])cc1 | 0.94% (inactive)
43 | Cn1c2c(c(=O)n(C)c1=O)[C@@H]1c3c(ccc4ccccc34)OC[C@@H]1CO2 | 0.02% (inactive)
44 | CCCNC(=O)c1ccc(N2CCC3(CC2)CC(c2cccc(Br)c2)=NO3)c(NC(=O)c2ccco2)c1 | -1.32% (inactive)
45 | O=C(O)c1ccccc1NC(=S)NC(NC(=O)c1ccccc1[N+](=O)[O-])C(Cl)(Cl)Cl (stereo not given) | 0.72% (inactive)
46 | CNC(=O)/C(C#N)=C/c1c(F)cccc1Cl | -0.2% (inactive)
47 | Cc1cc(NS(=O)(=O)c2ccc(NC(=O)c3cccc(OC(F)F)c3)cc2)nc(C)n1 | 2.76% (inactive)
48 | O=C(CSc1nc2ccccc2c(=O)[nH]1)Nc1nc(-c2ccc(Br)cc2)cs1 | 55.8% (active)
49 | O=C(CC1SC(N2CCOCC2)=NC1=O)Nc1ccccc1F (stereo not given) | -4.57% (inactive)
50 | CC1O[C@H](OC2C(COC3OC(CO)C(O)[C@H](O)C3O)OC(OC3CC[C@]4(C)C(CC[C@@]5(C)[C@@H]4C=C[C@]46OC[C@@]7(CCC(C)(C)C[C@H]74)C(O)C[C@@]56C)C3(C)C)C(O)C2O)C(O)C(O)C1O (stereo not given in full) | -2.09% (inactive)
51 | COc1ccc(C)cc1NC(=O)c1cc(-c2ccccc2)nc2c1cnn2C(C)C | -2.82% (inactive)
52 | Cc1ccc(C(=O)O)cc1-c1ccc(/C=C2\SC(=O)N(CC(=O)Nc3ccc4c(c3)OCO4)C2=O)o1 | 102% (active)
53 | CC(=O)Nc1cc(-c2ccc(N3CCN(C)CC3)cc2)cn2c(-c3ccc(F)cc3)cnc12 | 9.21% (inactive)
54 | C=CCSc1nc2c(c(=O)[nH]1)C(C(C)C)C(C#N)=C(N)O2 (stereo not given) | -4.61% (inactive)
55 | O=C(CCN1C(=O)/C(=C/c2cccs2)SC1=S)NNC(=O)c1cccc(O)c1 | 51.4% (active)
